Test results taken from ChEMBL document CHEMBL1156675, “Synthesis and antituberculosis activity of new thiazolylhydrazone derivatives” (Eur J Med Chem, 2008).
Converted amounts (≈) assume the structure as drawn.

How the values were obtained:
[1] = tested on: Mycobacterium tuberculosis; assay: Antitubercular activity against Mycobacterium tuberculosis H37Rv ATCC 27294 by microplate alamar blue assay; type: functional
[2] = tested on: Mycobacterium tuberculosis; assay: Antitubercular activity against Mycobacterium tuberculosis H37Rv ATCC 27294 at 6.25 ug/ml by microplate alamar blue assay; type: functional
In short: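 Single-concentration primary screen at 6.25 against H37Rv in BACTEC 12B medium by Microplate Alamar Blue Assay, with results read as percent inhibition on a BACTEC 460 radiometric system. Positive BACTEC culture (GI ≥500) or McFarland No. 1 suspension was inoculated into drug vials and incubated at 37 °C with daily reads. Once the control GI reached ≥30, the daily ΔGI of drug and control vials was compared.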

NIH3T3 = assay: Cytotoxicity against mouse NIH3T3 cells after 24 hrs by MTT assay; type: cell-based; conditions: NIH3T3, 24 h
In short: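 NIH/3T3 cells grown in DMEM with 10% fetal calf serum, penicillin and streptomycin at 37 °C, 5% CO2. Plated at 5 × 10⁴ cells/ml, preincubated 24 h, then exposed to compounds (DMSO stocks diluted in medium, final DMSO <0.6%) for 24 h. MTT 0.5 mg/ml final, 4 h, 37 °C; formazan dissolved in DMSO, absorbance 540 nm. Triplicate wells; IC50 = concentration halving absorbance versus control.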

Structure (SMILES) | MIC [1] | inhibition at 6.25 µg/mL [2] | IC50 (NIH3T3)
CO[C@H]1/C=C/O[C@@]2(C)Oc3c(C)c(O)c4c(O)c(c(/C=N/N5CCN(C)CC5)c(O)c4c3C2=O)NC(=O)/C(C)=C\C=C\[C@H](C)[C@H](O)[C@@H](C)[C@@H](O)[C@@H](C)[C@H](OC(C)=O)[C@@H]1C [RIFAMPIN] | 0.25 µg/mL (≈ 0.304 µM) | 98% | 
C/C(=N\Nc1nc(-c2ccc3c(c2)CCC3)cs1)c1ccc([N+](=O)[O-])cc1 |  |  | 90 µg/mL (≈ 238 µM)
C/C(=N\Nc1nc(-c2ccc3c(c2)CCC3)cs1)c1ccc(C)cc1 |  |  | 49 µg/mL (≈ 141 µM)
C/C(=N\Nc1nc(-c2ccc3c(c2)CCC3)cs1)c1ccc(Cl)c(Cl)c1 |  |  | 110 µg/mL (≈ 273 µM)
C/C(=N\Nc1nc(-c2ccc3c(c2)CCC3)cs1)c1ccc(Cl)cc1 |  |  | 120 µg/mL (≈ 326 µM)
C/C(=N\Nc1nc(-c2ccc3c(c2)CCC3)cs1)c1ccccc1 |  |  | 200 µg/mL (≈ 600 µM)
COc1ccc(/C(C)=N/Nc2nc(-c3ccc4c(c3)CCC4)cs2)cc1 |  |  | 180 µg/mL (≈ 495 µM)
